Broadly, the inhibition is the percentage by which the read-out fell short of the control.

The values below come from ChEMBL document CHEMBL2046270, “The cis-4-amino-L-proline residue as a scaffold for the synthesis of cyclic and linear endomorphin-2 analogues” (J Med Chem, 2012).

Experiment [1] concerns the target Delta-type opioid receptor (Mus musculus) (UniProt P32300). Briefly: Agonist activity at delta opioid receptor in ICR mouse vas deferens assessed as inhibition of electrically-stimulated muscle contraction at 1 uM after 3 mins. The format is functional, tissue-based. The method in brief:
(§1)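 Transmurally stimulated tissue (0.1 Hz; 2.0 ms pulses MVD, 0.4 ms GPI; supramaximal voltage) from male ICR mice (25−30 g) or male Hartley guinea pigs (150−400 g; ileum longitudinal muscle-myenteric plexus), in 37 °C oxygenated Krebs bicarbonate (Mg-free for MVD), tension 0.5 g MVD / 1 g GPI. Agonist in contact 3 min, then washout; percent inhibition of contraction at single concentration.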

Experiment [2] has as its target Mu-type opioid receptor (Cavia porcellus) (UniProt P97266). Briefly: Agonist activity at mu opioid receptor in Hartley guinea pig ileum assessed as inhibition of electrically-stimulated muscle contraction at 1 uM after 3 mins. Type of experiment: functional, tissue-based. The method in brief: as §1
The target of experiment [3] is Kappa-type opioid receptor (Homo sapiens, UniProt P41145). Briefly: Displacement of [3H]-U69593 from human kappa opioid receptor expressed in CHO cells after 60 mins by scintillation counting. Type of experiment: cell-based. The method in brief:
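Recombinant CHO cell membranes incubated 60 min at room temperature with 3 nM [3H]U69593 and varying ligand concentrations; nonspecific binding with 10 μM naloxone. Rapid filtration, liquid scintillation counting. Ki by Cheng–Prusoff; four independent experiments, each in duplicate.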

In experiment [4] the target is Delta-type opioid receptor (Homo sapiens, UniProt P41143). Briefly: Displacement of [3H]-DPDPE from human delta opioid receptor expressed in HN9.10 cells after 3 hrs by scintillation counting. The format is cell-based. Summed up:
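Membranes from transfected HN9.10 cells expressing MOR or DOR, in 50 mM Tris pH 7.4 with bacitracin, bestatin, captopril, PMSF, BSA. 50 μg membrane with 10 concentrations of test compound and 1.0 nM [3H]DAMGO (MOR) or [3H]DPDPE (DOR); nonspecific with 10 μM naloxone. 25 °C, 3 h, duplicate; GF/B filtration, scintillation counting; Ki by Cheng–Prusoff.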
(In general: In a radioligand displacement assay an active substance lowers the binding of a labelled ligand.)

Sequence of Kappa-type opioid receptor (P41145 whole entry): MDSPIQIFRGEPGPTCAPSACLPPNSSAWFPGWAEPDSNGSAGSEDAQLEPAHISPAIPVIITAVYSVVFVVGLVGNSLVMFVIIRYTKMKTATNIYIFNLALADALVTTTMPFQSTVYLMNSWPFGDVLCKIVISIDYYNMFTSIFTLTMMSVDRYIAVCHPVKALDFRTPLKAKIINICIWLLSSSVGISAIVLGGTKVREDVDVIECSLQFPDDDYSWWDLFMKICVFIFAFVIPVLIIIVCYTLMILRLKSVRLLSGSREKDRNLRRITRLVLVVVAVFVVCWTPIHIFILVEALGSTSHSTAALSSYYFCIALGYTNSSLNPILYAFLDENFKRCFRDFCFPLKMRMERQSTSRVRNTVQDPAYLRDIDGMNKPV
Sequence of Delta-type opioid receptor (Mus musculus) (P32300 whole entry): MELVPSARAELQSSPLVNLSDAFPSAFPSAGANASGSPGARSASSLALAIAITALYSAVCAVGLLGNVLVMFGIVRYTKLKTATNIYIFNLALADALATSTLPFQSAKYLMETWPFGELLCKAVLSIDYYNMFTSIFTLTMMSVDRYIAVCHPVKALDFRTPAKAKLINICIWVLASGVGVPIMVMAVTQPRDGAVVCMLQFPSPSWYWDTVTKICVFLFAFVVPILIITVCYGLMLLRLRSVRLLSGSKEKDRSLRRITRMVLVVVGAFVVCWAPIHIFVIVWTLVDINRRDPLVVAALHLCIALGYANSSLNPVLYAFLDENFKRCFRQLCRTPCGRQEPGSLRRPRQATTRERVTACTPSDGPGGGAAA
Sequence of Delta-type opioid receptor (P41143 whole entry): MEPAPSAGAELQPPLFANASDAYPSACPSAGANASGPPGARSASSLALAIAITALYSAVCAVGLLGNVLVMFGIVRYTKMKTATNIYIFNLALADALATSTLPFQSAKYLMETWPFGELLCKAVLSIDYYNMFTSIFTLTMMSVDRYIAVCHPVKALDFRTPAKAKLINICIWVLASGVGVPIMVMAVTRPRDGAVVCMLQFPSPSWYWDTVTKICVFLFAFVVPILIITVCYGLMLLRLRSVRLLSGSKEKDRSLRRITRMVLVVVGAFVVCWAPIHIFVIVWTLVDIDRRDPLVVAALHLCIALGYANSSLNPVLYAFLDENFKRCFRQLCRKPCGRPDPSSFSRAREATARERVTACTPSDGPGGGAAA
Sequence of Mu-type opioid receptor (Cavia porcellus) (P97266 whole entry): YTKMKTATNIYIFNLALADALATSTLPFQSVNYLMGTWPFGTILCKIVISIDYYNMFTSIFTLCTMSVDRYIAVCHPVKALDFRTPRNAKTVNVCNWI

As for `Br.N[C@H]1C[C@@H](C(=O)N[C@@H](Cc2ccccc2)C(=O)N[C@@H](Cc2ccccc2)C(=O)O)N(C(=O)[C@@H](N)Cc2ccc(O)cc2)C1`, the inhibition in experiment [1] turned out to be 3.6%; in experiment [2], 0%. Also, in experiment [3], the Ki result is “Not Active”.
As for `N[C@@H](Cc1ccc(O)cc1)C(=O)N1C[C@@H]2C[C@H]1C(=O)N[C@@H](Cc1ccccc1)C(=O)N[C@@H](Cc1ccccc1)C(=O)N2`, the Ki result in experiment [4] and in experiment [3] was “Not Active” each time. Further, the inhibition in experiment [1] is 0%; in experiment [2], 1.4%.
Consider `Br.NC(=O)[C@H](Cc1ccccc1)NC(=O)[C@H](Cc1ccccc1)NC(=O)[C@@H]1C[C@H](N)CN1C(=O)[C@@H](N)Cc1ccc(O)cc1`, for which the Ki result in experiment [4] and in experiment [3] was “Not Active” each time. In addition, in experiment [1], the inhibition amounted to 20%.
